Converted amounts (≈) assume the structure as drawn. The source made the active and inactive calls. No cut-off for these calls is given here.
Assays:
[1] = tested on: Lactiplantibacillus plantarum; assay: Antimicrobial activity against Lactobacillus plantarum ATCC 8014 after 18 hrs by spectrophotometry in presence of 40 ug/ml each of phenylalanine,tyrosine and tryptophan; assay type: functional
[2] = Antimicrobial activity against Leuconostoc dextranicum ATCC 8086 after 18 hrs by spectrophotometry; assay type: functional, Leuconostoc mesenteroides subsp. dextranicum; conditions: Leuconostoc mesenteroides, ATCC 8086, 18 h
In short: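 Basal lactic-acid-bacteria medium with 0.2 µg/ml calcium pantothenate and 0.02 µg/ml pantethine; Phe and Tyr omitted, Trp at 3 µg/ml; phosphate raised fourfold and 100 µg/ml glutamine added. Aqueous stock (1 mg/ml) serially diluted, up to 200 µg/ml. Incubated at 30° for 18 h. Turbidity read at 625 nm against an uninoculated blank. MIC from at least six repeats.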

[3] = (§1) Antimicrobial activity against Leuconostoc dextranicum ATCC 8086 after 18 hrs by spectrophotometry in presence of 40 ug/ml each of phenylalanine,tyrosine and tryptophan; assay type: functional, Leuconostoc mesenteroides subsp. dextranicum; conditions: Leuconostoc mesenteroides, ATCC 8086, 18 h
[4] = tested on: Lactiplantibacillus plantarum; assay: Antimicrobial activity against Lactobacillus plantarum ATCC 8014 after 18 hrs by spectrophotometry; assay type: functional; conditions: ATCC 8014, 18 h
In short: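 Basal lactic-acid-bacteria medium with 0.2 µg/ml calcium pantothenate and 0.02 µg/ml pantethine; phenylalanine and tyrosine omitted, and tryptophan lowered to 3 µg/ml; for this strain, Phe and Tyr at 1 µg/ml. Aqueous stock (1 mg/ml) serially diluted, up to 200 µg/ml. Incubated at 30° for 18 h. Absorbance read at 625 nm versus an uninoculated blank. MIC from at least six repeats.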

Escherichia coli = assay: Antimicrobial activity against Escherichia coli ATCC 9723 after 16 hrs by spectrophotometry; assay type: functional; conditions: ATCC 9723, 16 h
In short: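 Stock of 10 mg in 10 ml sterile water (slight warming), serially diluted into autoclaved medium tubes, tested up to 200 µg/ml. Incubated at 37° for 16 h after inoculation. Turbidity read at 625 nm against an uninoculated medium blank. MIC taken as the minimum inhibitory concentration, with controls and at least six repeat assays.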

[5] = tested on: Leuconostoc mesenteroides subsp. dextranicum; assay: as §1; assay type: functional

SMILES	MIC [2] [µg/mL]	MIC [3] [µg/mL]	MIC (Escherichia coli) [µg/mL]	MIC [5]	MIC ([1]; ATCC 8014, 18 h) [µg/mL]	MIC [4] [µg/mL]	MIC [1]
NC(Cc1ccc(O)cc1Cl)C(=O)O (stereo not drawn)	6 (≈ 27.8 µM)	200	2 (≈ 9.27 µM)	–	200	0.6 (≈ 2.78 µM)	–
NC(Cc1ccc2ccccc2c1Cl)C(=O)O (racemic)	20 (≈ 80.1 µM)	–	> 200	Active	–	20 (≈ 80.1 µM)	Active
NC(Cc1ccc2ccccc2c1Br)C(=O)O (racemic)	200 (≈ 680 µM)	–	200 (≈ 680 µM)	Active	–	200 (≈ 680 µM)	Active

Continued, in another order:

MIC [2] [µg/mL]	MIC [3] [µg/mL]	MIC (Escherichia coli) [µg/mL]	MIC [5]	SMILES	MIC ([1]; ATCC 8014, 18 h) [µg/mL]	MIC [4] [µg/mL]	MIC [1]
200 (≈ 929 µM)	–	> 200	Active	NC(Cc1cccc2ccccc12)C(=O)O (stereo not drawn)	–	200 (≈ 929 µM)	Active
> 200	–	> 200	–	NC(Cc1ccc2ccccc2c1)C(=O)O (stereo not drawn)	–	> 200	–
